Consider 14 molecules from ChEMBL document CHEMBL4385671, “Discovery of small molecule inhibitors of human uridine-cytidine kinase 2 by high-throughput screening” (Bioorg Med Chem Lett, 2019).

Each structure is given as a SMILES string. Calls of active or inactive are those of the source.

The Ki is the equilibrium dissociation constant of an inhibitor or competing ligand from its target. For orientation: IC50 means the concentration that gives 50% inhibition. The inhibition is the percentage by which the read-out fell short of the control.

For experiment [1], the target named is T1, Uridine-cytidine kinase 2 (Homo sapiens, UniProt Q9BZX2).
T1 sequence (Q9BZX2 whole entry): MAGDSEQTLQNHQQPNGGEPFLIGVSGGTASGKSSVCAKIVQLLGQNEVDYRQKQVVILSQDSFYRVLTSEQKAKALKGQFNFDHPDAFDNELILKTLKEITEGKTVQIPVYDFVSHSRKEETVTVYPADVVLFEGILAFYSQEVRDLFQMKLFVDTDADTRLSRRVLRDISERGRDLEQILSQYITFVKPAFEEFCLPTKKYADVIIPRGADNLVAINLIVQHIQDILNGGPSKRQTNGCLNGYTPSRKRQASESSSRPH
The experiment in a line: Non-competitive inhibition of C-terminally His6-tagged human UCK2 expressed in Escherichia coli BL21(DE3) cells using uridine, phosphoenolpyruvate, NADH and varying ATP level by spectrophotometry based pyruvate kinase and lactate dehydrogenase coupled enzyme assay. The method, boiled down: (§1)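 Continuous coupled assay of purified C-terminally His6-tagged UCK2. Substrate titration was done with either uridine or ATP varied, at inhibitor 0, 0.5, 1.5 or 4.5 µM. Ki was derived from kinetic analysis of these titrations.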

Experiment [2] concerns the target T1, Uridine-cytidine kinase 2. In words: Inhibition of C-terminally His6-tagged human UCK2 expressed in Escherichia coli BL21(DE3) cells incubated for 15 mins before ATP addition and measured after 60 mins by ADP-Glo kinase assay. The method in brief: (§2)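 His6-tagged UCK2 (C-terminal tag), purified by Ni-NTA then ion exchange; UCK2 phosphorylates uridine with ATP and ADP-Glo measures the ADP formed, after depleting leftover ATP, as luciferase luminescence. Run in 1536-well format with 0.5 mg/mL BSA, DMSO up to 3%. Primary screen at 33 μM with hit cut-off of 3 SD of the negative control. Confirmation used 8 half-log concentrations, 0.05–167 µM.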

The target in experiment [3] is T2, Uridine-cytidine kinase 2 (Homo sapiens) (UniProt Q9BZX2).
T2 sequence (whole entry): T1 sequence (Q9BZX2 whole entry)
The experiment in a line: Inhibition of UCK2 in human K562 cells assessed as inhibition of uridine salvage at 50 uM incubated for 24 hrs by 5-ethynyl-uridine incorporation assay. The experiment is classed as cell-based. The method in brief: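 K562 cells were given compound at 50 µM with 50 µM 5-ethynyl-uridine (5-EU). 5-EU incorporated into cellular RNA was quantified by click chemistry with a fluorescent probe. Dipyridamole at 20 µM served as control.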

Experiment [4] addresses T3, UMP-CMP kinase (Homo sapiens) (UniProt P30085).
T3 sequence (whole entry): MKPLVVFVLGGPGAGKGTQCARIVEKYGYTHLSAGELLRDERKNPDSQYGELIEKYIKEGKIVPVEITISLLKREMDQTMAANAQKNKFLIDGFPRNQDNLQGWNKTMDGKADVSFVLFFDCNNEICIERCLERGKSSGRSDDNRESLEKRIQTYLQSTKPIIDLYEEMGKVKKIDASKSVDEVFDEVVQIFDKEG
The experiment in a line: Inhibition of CMPK1 (unknown origin) by ADP-Glo kinase assay. A general note: In ADP-Glo the light output rises with the ADP produced.

The target of experiment [5] is T1, Uridine-cytidine kinase 2. In words: Inhibition of C-terminally His6-tagged human UCK2 expressed in Escherichia coli BL21(DE3) cells incubated for 15 mins before ATP addition and measured after 60 mins by ADP-Glo kinase assay based HTS assay. The method in brief:
as §2

Experiment [6] concerns the target T1, Uridine-cytidine kinase 2. The experiment in a line: Non-competitive inhibition of C-terminally His6-tagged human UCK2 expressed in Escherichia coli BL21(DE3) cells using phosphoenolpyruvate, NADH and varying uridine level by spectrophotometry based pyruvate kinase and lactate dehydrogenase coupled enzyme assay. The method, boiled down:
as §1

The target of experiment [7] is Dihydroorotate dehydrogenase (quinone), mitochondrial (Homo sapiens) (UniProt Q02127). In words: Inhibition of DHODH in human K562 cells assessed as increase in uridine salvage at 200 nM incubated for 24 hrs by 5-ethynyl-uridine incorporation assay. The experiment is classed as cell-based.
Dihydroorotate dehydrogenase (quinone), mitochondrial (Homo sapiens), sequence (Q02127 whole entry): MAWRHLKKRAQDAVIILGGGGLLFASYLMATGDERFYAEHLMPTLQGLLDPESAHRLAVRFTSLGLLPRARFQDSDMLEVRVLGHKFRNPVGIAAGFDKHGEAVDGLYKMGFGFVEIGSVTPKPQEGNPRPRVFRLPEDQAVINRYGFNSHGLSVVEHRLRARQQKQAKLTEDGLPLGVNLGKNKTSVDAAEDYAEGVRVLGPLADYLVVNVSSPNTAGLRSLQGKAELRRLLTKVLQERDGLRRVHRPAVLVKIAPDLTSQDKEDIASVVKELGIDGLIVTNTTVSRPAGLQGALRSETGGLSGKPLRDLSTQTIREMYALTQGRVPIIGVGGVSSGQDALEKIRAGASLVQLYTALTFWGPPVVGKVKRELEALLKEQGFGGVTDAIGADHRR

As to `Cc1cc(C)cc(NC(=O)CSCn2[nH]nc3c(=O)nc(Cc4ccc(F)cc4)nc2-3)c1`, the results for the Ki in experiment [1] and in experiment [6] were 31 µM and 50 µM, respectively. The values for the IC50 in experiment [2] (read-out: IC50) and in experiment [5] were 48 µM and 18.9 µM, respectively. In addition, in experiment [3], the inhibition was 41.5%. The inhibition result in experiment [4] was “inactive”.
For the molecule `CC(C)(C)c1ccc(-c2nc(SCC(=O)Nc3ccc(Cl)cc3)[nH]c(=O)c2C#N)cc1`, half-maximal inhibition in experiment [5] (IC50) was put at 138 µM.
Turning to `Cc1cccc2c1Oc1nc(-c3ccccc3)nc(SCC(=O)Nc3cccc(C(=O)O)c3)c1C2`, in experiment [2] (read-out: IC50), the IC50 amounted to 4.7 µM. The inhibition in experiment [3] is 49.6%.
As to `COc1ccccc1NC(=O)CSc1nc(-c2ccc(C(C)(C)C)cc2)c(C#N)c(=O)[nH]1`, inhibition in experiment [5] was half-maximal at 80 µM (IC50).
As for `O=C(CSc1nc(-c2ccc(O)cc2)nc2c1Cc1ccccc1O2)Nc1cccc(C(=O)O)c1`, the IC50 in experiment [5] was 166 µM.
The molecule `O=C(CSc1nc(-c2ccc(F)cc2)nc2c1Cc1ccccc1O2)Nc1cccc(C(=O)O)c1` came in with a concentration for half-maximal inhibition (IC50) in experiment [5] of 166 µM.
For the molecule `Cc1ccc(-c2nc3c(c(SCC(=O)Nc4ccccc4)n2)Cc2cccc(C)c2O3)cc1`, in experiment [2] (read-out: IC50), the IC50 was 26.8 µM. Moreover, the inhibition result in experiment [3] is “inactive”.
Regarding `Cc1ccccc1NC(=O)CSCn1[nH]nc2c(=O)nc(Cc3ccc(F)cc3)nc1-2`, the inhibition in experiment [3] is 26.3%.
`Cc1ccc(-c2nc3c(c(SCC(=O)Nc4cccc(C(=O)O)c4)n2)Cc2cccc(C)c2O3)cc1`: the inhibition constant (Ki) in experiment [1] amounted to 1 µM; in experiment [6], 3.5 µM. The 50% inhibitory concentration (IC50) was found to be 3.8 µM in experiment [2] (read-out: IC50) and 52 µM in experiment [5]. Further, the inhibition in experiment [3] was 51.7%.
Take `O=C(CSc1nc2n(-c3ccc(F)cc3)[nH]cc-2c(=O)n1)Nc1ccc(Br)cc1`: the Ki in experiment [1] was found to be 12 µM; in experiment [6], 13 µM. Besides, the IC50 in experiment [2] (read-out: IC50) is 16.4 to 16.6 µM; in experiment [5], 9.2 µM. In addition, in experiment [3], the inhibition is 31.3%.
Take `O=C(CSCn1[nH]nc2c(=O)nc(Cc3ccc(F)cc3)nc1-2)Nc1ccc(F)cc1`: in experiment [2], the 50% inhibitory concentration (IC50) entry was “Not Active”.
`COc1cccc2c1Oc1nc(-c3ccc(C)cc3)nc(SCC(=O)Nc3cccc(C(=O)O)c3)c1C2`: the IC50 in experiment [2] (read-out: IC50) is 11.8 µM. In addition, the inhibition in experiment [3] is 14.9%.
As to `COc1cccc(NC(=O)CSCn2[nH]nc3c(=O)nc(Cc4ccc(F)cc4)nc2-3)c1`, the IC50 result in experiment [2] was “Not Active”.
For `O=C(N[C@@H]1CCCc2c1[nH]c1ccc(Cl)cc21)c1ccccn1`, the inhibition entry in experiment [7] is “Active”.
